This is an account of results in publication PMC3152797 (Cancer chemotherapy and pharmacology, 2009).

Like-named read-outs stand apart in the source and are kept apart here.

For data set [1] the following is noted: background statement, no reference given; cited from earlier work.
The subject of another data set is HEL cells. Put plainly: Drug-drug effect on cell survival / cell death. The note with it: for Cell death: 48 h. It counts as cell-based, human.
Another data set deals with HSC70 (HSPA8). Put plainly: HSC70. The note with it: HEL cells, Fig. 1b. It is filed as cell-based, human. A digest of the protocol: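 HEL human erythroleukemia cells were washed and resuspended in serum-free RPMI 1640 (1.2 × 10⁷ cells/200 μl). They were electroporated at 250 V and 250 μF (2-mm gap) with 200 nM HSPA1A/B siRNA, a two-mismatch control, or media only. Test compounds were added for the last 6 h of a 48-h incubation. Read-out was western blot with ECL detection, normalized to actin, at least triplicate.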

The next data set relates to P-STAT3. The experiment in a line: Down-regulation of P-STAT3. It is filed as cell-based. Particulars: Homo sapiens, HEL, read-out: IC50 for P-STAT3 down-regulation.

Regarding `C=CCNC1=C2C[C@@H](C)C[C@H](OC)[C@H](O)[C@@H](C)/C=C(\C)[C@H](OC(N)=O)[C@@H](OC)/C=C\C=C(/C)C(=O)NC(=CC1=O)C2=O` [17-AAG, 17-allylamino-17-demethoxygeldanamycin], the Solubility result in data set [1] is on record as “poor solubility”.
Take “control-siRNA: version of HSPA1 siRNA with two mismatches, 5′-CGACCGAGACAAGCGCAAG-3′, used as control (chemistry not given here)”: in the data set with HEL cells (HEL cells), the “Effect on cell survival” value is “no effect”.
Consider `CO[C@H]1/C=C\C=C(/C)C(=O)NC2=CC(=O)C(NCCN(C)C)=C(C[C@@H](C)C[C@H](OC)[C@H](O)[C@@H](C)/C=C(\C)[C@@H]1OC(N)=O)C2=O` [17-DMAG, 17-(dimethyl-aminoethylamino)-17-demethoxygeldanamycin], for which the “Effect on HSC70 (HSPA8) expression” value with HSC70 (HSPA8) was “affected by neither”. Further, the Cell death is 50% in the data set on HEL cells (50% of the IC50, with HSP70 siRNA added) and ~ 10% in the data set with HEL cells (50% of the IC50, without siRNA). Moreover, the 50% inhibitory concentration (IC50) (as a rule, the midpoint of a concentration-inhibition curve) in the data set on P-STAT3 (6 h) was 450 nM; with P-STAT3, 157 nM.
